# Assay: Toxicity liver stage against HepG2, at 10uM
# Format: cell-based
# Parameters: test concentration 10 uM, cell line HepG2-A16-CD81EGFP
# Conditions: human, HepG2-A16-CD81EGFP cells; read-out: INHIBITION
# In short: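 Uninfected HepG2-A16-CD81EGFP cells, 3 × 10^3 per well, 1536-well, plated on prespotted compound at 10 μM final, parasite-free screening media added to match infected plates; puromycin 10 μM positive, DMSO 0.5% negative; run in parallel with 48 h PbLuc assay at 37 °C, 5% CO2; viability by CellTiter-Glo luminescence, normalized to controls.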
row,SMILES,cytotoxicity at 10 µM
1,CC(C)(C)CC(=O)N1CC[C@@H](CC(=O)O)[C@@H](CCN2CCCCC2)C1,-1.11%
2,O=C(NC[C@H]1C[C@@H]2CCN1C[C@@H]2CN1CCCCC1)Nc1ccccc1,10%
3,O=c1[nH]c2c(-c3ccccn3)nsc2c(=O)n1CC1CC1,36.2%
4,CCc1ccc(CN2CCC3(CC2)C(=O)N(C)CCN3CC)cc1,-4.13%
5,Cc1noc(C)c1CN1CCCC2(CCN(C(=O)C3CC3)C2)C1 (stereo unspecified),2%
6,CS(=O)(=O)N1CCO[C@@H]2CN(C(=O)COC3CCCC3)C[C@@H]2C1,7.04%
7,Cc1cnc(N2CCC3(CC2)CC(NC(=O)C(C)C)CO3)nc1 (stereo unspecified),8.19%
8,COCCN1CCC2(CC1)CN(Cc1cccc(C)n1)C(=O)CO2,-4.52%
9,COCCNC(=O)[C@@H]1C[C@H]2[C@H](CCN2c2cc(OC)ncn2)O1,8.56%
10,Cc1cccc(C(=O)N2CC[C@H]3C[C@@H](C)O[C@@H]3C2)n1,5.37%
11,COc1ccc(OC)c(NC(=O)CSc2ccc3nncn3n2)c1,-14.2%
12,Cn1nc(C(=O)N2CCSCC2)cc1NC(=O)c1ccccc1,-13.9%
13,Cc1nn(CCc2nnc(NCC(C)C)s2)c(C)c1Br,1.91%
14,Cc1cc(-c2ccnn2C)nc(C2CCN(S(C)(=O)=O)CC2)n1,0.425%
15,Cn1ccnc1C1(O)CCCN(Cc2ccncc2)CC1 (stereo unspecified),1.52%
16,COc1ccc(N2CCNC(C(N)=O)C2)cc1 (stereo unspecified),-4.8%
17,CO[C@@H]1CCC[C@@H](NC(=O)CCCn2cncn2)[C@H]1O,7.87%
18,COCC(=O)N1CCC(c2cc(-c3ccc(N)nc3)cc(C)n2)CC1,2.06%
19,CCN1CCCC(O)(c2nc(C)c(CCOc3ccccc3F)s2)CC1 (stereo unspecified),-32.1%
20,O=C(c1cc(C2CCCN(Cc3ccccn3)C2)no1)N1CCCC1 (stereo unspecified),-18.9%
21,COCCOCC(=O)N1C[C@@H]2CC[C@H](Oc3ccccc3)[C@@H]2C1,-27.9%
22,c1ccc(-c2nnc(C3CCCN(CC4CCCCC4)C3)o2)nc1 (stereo unspecified),-28.5%
23,CN(C)C(=O)C1CN(Cc2nccs2)CCN(S(C)(=O)=O)C1 (stereo unspecified),0.325%

row,SMILES,cytotoxicity at 10 µM
1,CCC(CC)C(=O)NC1CCCc2nc(N3CCOCC3)ncc21 (stereo unspecified),4.99%
2,O=C(Cc1ccc(F)cc1)N1CCCCC1c1ccn2ccnc2n1 (stereo unspecified),-0.722%
3,O=C(O)Cc1cn2cc(C(F)(F)F)ccc2n1,11.4%
4,CCn1cc(NC(=O)NCCN2CCCCCC2=O)cn1,0.107%
5,CCOc1ncccc1C(=O)NC1CC(=O)N(CC(F)(F)F)C1 (stereo unspecified),4.43%
6,Cc1n[nH]c(C)c1CNC(=O)NC1CCCN(c2ccccc2F)C1 (stereo unspecified),-2.57%
7,O=C(c1ccon1)N1CCN(c2ccncc2Cl)CC1,2.22%
8,CCC(C)(NCC(N)=O)c1nccs1 (stereo unspecified),7.3%
9,CC(NC(=O)CCCc1nc(C(C)(C)C)no1)c1nnc2n1CCC2 (stereo unspecified),-0.527%
10,CCS(=O)(=O)CCSc1cccc(C#N)c1,-3.24%
11,Cc1ccc(C(=O)NC2CCN(Cc3noc(C(C)C)n3)CC2)s1,-10.7%
12,Cc1cnn(CCNCC(O)c2ccc(F)c(F)c2)c1 (stereo unspecified),-0.796%
13,CCc1nnc2n1CCN(C(=O)c1ccccc1OCC1CC1)C2,2.3%
14,c1ccc(CCN2CCOC3(CCc4ccccc43)C2)nc1 (stereo unspecified),-4%
15,COC(=O)c1ccc(/C=C/c2ncc(C(=O)O)s2)cc1,-7.11%
16,Cn1nnc2cc(C(=O)NS(=O)(=O)c3cccc(C#N)c3)ccc21,-6.29%
17,CCC(CO)NC(=O)Cc1ccc(NC(=O)CC2=CCCCC2)cc1 (stereo unspecified),0.571%
18,CC(=O)N1CCC(Nc2ccc(Br)cc2C#N)C1 (stereo unspecified),2.5%
19,CN(c1ncnc2sccc12)C1CCCN(c2cccnn2)C1 (stereo unspecified),0.0357%
20,COCCN(CCN(C)C)C(=O)NC1CC1,-1.78%
21,COc1ccc2c(c1)C(NCCc1c(C)noc1C)CCCO2 (stereo unspecified),-2.79%
22,Cc1ccsc1CNC(=O)CC1CN(C(=O)OC(C)(C)C)C1,-4.66%
23,O=C1OCCN1c1cccc(CNCc2cc(F)ccc2F)c1,25.3%

row,SMILES,cytotoxicity at 10 µM
1,CC(O)(CNC(=O)c1cccnc1-n1cccn1)c1ccco1 (stereo unspecified),3.09%
2,CC(=O)NC(CC(=O)Nc1nc(C)c(C)s1)c1ccccc1 (stereo unspecified),3.78%
3,Cc1cc(C)cc(OCC(=O)N2CCCN(CC(N)=O)CC2)c1,0.821%
4,Cc1cc(C(C)NC(=O)c2c[nH]c(=O)c(Cl)c2)c(C)o1 (stereo unspecified),12.5%
5,CC(c1cc(F)ccc1F)N1CCN(C(=O)c2ccc(=O)[nH]c2)CC1 (stereo unspecified),5.94%
6,O=C1CCN(CCS(=O)(=O)c2ccc(Cl)cc2)CCN1,-8.48%
7,CCCC(=O)NC1CCCN(Cc2cccs2)C1 (stereo unspecified),-3.25%
8,OCC1CCCN1c1cc(NCCNc2ccccn2)ncn1 (stereo unspecified),-20.1%
9,CC(C)Oc1ncnc2c1CCN(C(=O)c1cccn1C)CC2,6.95%
10,CC(=O)c1cc(CC(=O)N2CCCC2c2nc(C(C)C)no2)cs1 (stereo unspecified),3.07%
11,Cc1ncc(CN(C)C2CCCN(CCc3ccccc3)C2)n1C (stereo unspecified),-4.17%
12,CN(CCCC1CCCO1)C(=O)c1cccc(C#N)c1 (stereo unspecified),-7.52%
13,CN1CCN(C2CCCC2)C(CCO)C1 (stereo unspecified),0.456%
14,CCc1nc(N2CCCC(CCOC)(C(=O)O)C2)ncc1C (stereo unspecified),4.11%
15,CN(C)CC1(O)CCCN(c2ccnc3c(C(F)(F)F)cccc23)C1 (stereo unspecified),-4.55%
16,O=C(O)CCc1cc2n(n1)CCN(Cc1cnc(N3CCCC3)nc1)C2,-1.89%
17,C[C@@H]1CN(C(=O)CSc2nncn2C)C[C@@]1(O)C1CC1,-15.7%
18,COc1cc2c(cc1-c1nc3c(cnn3C(C)C)[nH]1)OCO2,-6.85%
19,CS(=O)(=O)N1CC[C@]2(O)CCN(CCCC(=O)c3ccccc3)C[C@@H]2C1,-8.86%
20,CCC(CO)N(Cc1cccnc1)C(=O)c1ccncc1F (stereo unspecified),2.59%
21,CC(C)(C)CNCC1(O)CCCN(Cc2ccccc2F)C1=O (stereo unspecified),9.04%
22,CN1Cc2nnc(C3CCOCC3)n2C(Cc2c[nH]cn2)C1 (stereo unspecified),-12.1%
23,Cc1ccc(OC2(C(=O)N(C)Cc3ccoc3)CCNCC2)cc1,9.41%

row,SMILES,cytotoxicity at 10 µM
1,CN(C)Cc1ccc(C2CCCCN2C(=O)c2cccnn2)cc1 (stereo unspecified),-3.29%
2,CCOc1ccccc1N1CCN(c2nnc(C)o2)CC1,-10.9%
3,COc1ccccc1OC1CN(C(=O)c2ccc(C(C)=O)s2)C1,2.01%
4,CC1(C)OC(=O)N(CCOc2ccc(F)cc2)C1=O,-8.68%
5,CC(C)N1CCC(CC(=O)NC[C@H]2CCc3ccccc3O2)CC1,2.04%
6,CN(CC1CCCO1)c1nc(-c2cccnc2)nc2c1CCNCC2 (stereo unspecified),-4.68%
7,CCN(CC1CCCN(CCc2cccc(OC)c2)C1)C(=O)CO (stereo unspecified),9.34%
8,C/C=C(\C)CN1CCCn2nc(CNC(=O)C3CCC3)cc2C1,4.92%
9,COc1ccc(-n2ncc(C(C)NCc3cnc(SC)nc3)c2C)cc1 (stereo unspecified),0.423%
10,COCc1cc(NCC(F)(F)F)n2nccc2n1,17%
11,COc1ccc(F)c(F)c1CN1CCC2(CC1)[C@H](O)C[C@@H]2OCCN,-14.5%
12,CCn1ccnc1-c1nc2cc(S(=O)(=O)N3CCCC3)ccc2n1C,-22.3%
13,O=C(c1ccccn1)N1CCCC(c2nccn2Cc2ccncc2)C1 (stereo unspecified),-14.1%
14,O=C(NCCn1ccnc1)c1ccn(-c2ccccc2F)n1,0.533%
15,Cc1cc(C)c(CNC(=O)N(C)Cc2ccc(F)cc2)c(=O)[nH]1,-9.12%
16,Cc1ccc(C(C)NCc2c(C(C)C)nn(C)c2N2CCOCC2)o1 (stereo unspecified),-4.79%
17,O=S1(=O)CCC(N(Cc2nc(-c3ccccn3)no2)Cc2cccs2)C1 (stereo unspecified),-4.54%
18,CNS(=O)(=O)c1ccc(C(=O)N2CCCC2c2ccccc2C)o1 (stereo unspecified),-6.23%
19,CNc1nc(CNC(=O)Nc2cccc(-n3ccc(C)n3)c2)cs1,-15.7%
20,O=C(NCCNc1ccccn1)N1CCC(O)CC1,-8.66%
21,Cc1ccc(NC2CCN(C(=O)CCc3cscn3)CC2)nn1,-9.2%
22,COc1cccc(CN2CCCC(Cn3nc(C)nc3C)C2)c1 (stereo unspecified),-13.4%
23,CC(C(=O)NCc1ccc(N2CCCCC2)nc1)n1cncn1 (stereo unspecified),-10.3%

row,SMILES,cytotoxicity at 10 µM
1,Cc1ccc(C(CNC(=O)c2c(C)noc2C(C)C)N(C)C)cc1 (stereo unspecified),-12.4%
2,CN(Cc1nc(-c2ccoc2)no1)C1CCCN(c2cccnn2)C1 (stereo unspecified),-14.8%
3,COc1cccc(CNC(=O)c2cccnc2SC(C)C)c1,-1.35%
4,CC(NC(=O)NCC1(c2ccc(F)cc2)CCC1)c1nncn1C (stereo unspecified),-3.59%
5,Cc1cnn(CC2CCCN2C(=O)c2ccc3cc[nH]c3c2)c1 (stereo unspecified),0.409%
6,O=C(c1ccnc(C2CCNCC2)c1)N1CCCC1,3.69%
7,COc1cccc(C(=O)N2CCOCC2CN(C)C)c1OC (stereo unspecified),-4.03%
8,CN1CC(=O)N(c2ccccc2)CC12CCN(Cc1nccn1C)C2 (stereo unspecified),-1.17%
9,CC(=O)N1CCN(c2cc(C3CCNCC3)ccn2)CC1,6.91%
10,O=C(COCC1CC[C@H]2[C@H](CCN2c2ncccn2)O1)N1CCCC1 (stereo partly specified),1.27%
11,CN(C)CCN1CCN(Cc2cccs2)Cc2cccnc21,-3.24%
12,O=C(c1ccncc1)N1CCN(Cc2cccnc2)c2ncccc2C1,-1.16%
13,CCc1cnc(N2CC3(CCN(Cc4ccsc4)C3)C2)nc1,2.98%
14,Cc1nn(C)c(C)c1S(=O)(=O)N1CC[C@@H]2O[C@@H](C)C[C@H]2C1,7.15%
15,COc1ncccc1CN1CCn2c(C(=O)N3CCCC3)cnc2C1,8.28%
16,CCc1cnc(N2C[C@@H]3C[C@H](C(=O)NCC(C)C)[C@H](C2)O3)nc1,12%
17,O=C(CC1[C@H]2CN(Cc3ccsc3)C[C@@H]12)N1CCCC1 (stereo partly specified),-1.16%
18,NC(=O)NCC(=O)N1C[C@@H]2CC[C@H]1CN(Cc1cscn1)C2,8.86%
19,COCC(=O)NCC1(COc2cnccn2)C[C@@H](O)[C@@H](O)C1 (stereo partly specified),2.17%
